Many of the other results were omitted from the sample, so hits are more common in it than they were.
INS-1E rescue = preserves ATP levels in cytokine-treated INS-1E cells; protection from cytokine-induced ATP loss, % at 10 µM; hit rate 0.1% among 20,000; INS-1E cytokine-induced death, ATP luminescence, 48 h; normalised: neutral wells 0, positive control 100;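 active = mean replicate protection from cytokine-induced ATP loss at least 50% and at least 75% of replicates each reaching 50%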
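Assay system – rat INS-1E insulinoma cell line · Quantity – 8000 cells per well · Buffer or medium – RPMI without phenol red, 5% FBS · Schedule – 48 h co-treatment, 10 min post-lysis read · Technique – luminescent ATP assay (CellTiter-Glo)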
T cruzi HTS = inhibitors of intracellular Trypanosoma cruzi | intracellular Trypanosoma cruzi in host cells, plate reader | activity score (inhibition), % at 5.01 µM | hit rate 4.9% among 22,000; in the data active = activity score above about 55%;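 note: parasites and compound incubated about four days before reading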
A1 apoptosis 2 = A1 inhibition read as caspase activation; MEF A1-2A-BIM cells, caspase-Glo luminescence, 3 h; percent of clofoctol response, DMSO zero; caspase activation, % (concentration not given with the values); 24,000 tested, under 10 active; AID 2465; in the data active = caspase activation above about 5.9%
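Material: A1-2A-BIM-expressing MEF cells. Buffer or medium: RPMI-1640 plus 10% FBS. Incubation: cells settled overnight, compound exposure 3 h at 37 °C, 5% CO2. Signal: Caspase-Glo 3/7 luminescence, 1 h at room temperature.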
Hits are given with their value; n = inactive; x = not tested or not shown.

SMILES	INS-1E rescue	T cruzi HTS	A1 apoptosis 2
C[C@@H]1CN([C@@H](C)CO)C(=O)c2cccc(NC(=O)c3ccncc3)c2O[C@@H]1CN(C)Cc1ccccc1	n	n	x
O=C(CCCCCCC(=O)Nc1ccccc1O)N/N=C/c1ccc(O)cc1Br	n	n	n
C[C@@H]1CN([C@H](C)CO)C(=O)c2cccc(NC(=O)c3ccncc3)c2O[C@H]1CN(C)Cc1ccc(-c2ccccc2)cc1	n	84	x
C[C@@H]1CN([C@H](C)CO)C(=O)c2cc(NC(=O)CCCN(C)C)ccc2O[C@@H](C)CCCCO[C@@H]1CN(C)Cc1ccc(C(=O)O)cc1	x	x	n
NC(=O)COc1ccc(/C=N/NC(=O)c2ccccc2O)cc1	n	n	n
C[C@@H]1CN([C@H](C)CO)C(=O)Cc2cc(NC(=O)C3CCCCC3)ccc2O[C@H]1CN(C)Cc1ccc(Oc2ccccc2)cc1	n	76	x
C[C@@H]1CN([C@H](C)CO)C(=O)Cc2cc(NC(=O)Nc3ccc(F)cc3)ccc2O[C@@H]1CN(C)Cc1ccc(-c2ccccc2)cc1	n	61	x
C[C@@H]1CCCCO[C@@H](CN(C)C(=O)Nc2ccc(C(F)(F)F)cc2)[C@@H](C)CN([C@H](C)CO)C(=O)c2cc(NC(=O)Nc3ccc4c(c3)OCO4)ccc2O1	n	67	n
Cc1noc(C)c1NC(=O)Nc1cccc2c1O[C@@H](CN(C)S(C)(=O)=O)[C@H](C)CN([C@H](C)CO)C2=O	n	n	x
CCCC(O)C#Cc1cnc2c(c1)C(=O)N([C@H](C)CO)C[C@H](C)[C@H](CN(C)S(=O)(=O)c1ccc(F)cc1)O2 (some centres undefined)	x	n	n
COc1ccc(S(=O)(=O)N(C)C[C@@H]2Oc3ncc(C#Cc4cccc(F)c4)cc3C(=O)N([C@H](C)CO)C[C@@H]2C)cc1	x	n	x
C[C@H]1CN([C@@H](C)CO)C(=O)Cc2cc(NC(=O)Nc3ccc(C(F)(F)F)cc3)ccc2O[C@H]1CN(C)Cc1ccc(C(F)(F)F)cc1	n	82	x
CC(C)(C)OC(=O)N1CCC[C@H]1/C=N/NC(=O)CCCCCC(=O)NO	x	x	n
C[C@@H]1CN([C@H](C)CO)C(=O)c2cccc(NS(=O)(=O)c3cccs3)c2O[C@@H]1CN(C)Cc1ccc(C(=O)O)cc1	n	67.7	n
COC(=O)CCCCCCC(=O)N/N=C/c1ccc(O)cc1Br	n	n	n
C[C@@H]1CCCCO[C@H](CN(C)Cc2ccccc2)[C@H](C)CN([C@@H](C)CO)C(=O)c2cc(NC(=O)Nc3ccc(C(F)(F)F)cc3)ccc2O1	x	x	n
C[C@H](CO)N1C[C@H](C)[C@@H](CN(C)Cc2ccc(C(=O)Nc3ccccc3N)cc2)Oc2ccc(NC(=O)Nc3ccc(F)cc3)cc2C1=O	n	n	x
COc1ccc(S(=O)(=O)N(C)C[C@H]2Oc3ccc(NS(=O)(=O)c4ccc(F)cc4)cc3CC(=O)N([C@@H](C)CO)C[C@H]2C)cc1	n	n	n
CCOc1cccc(/C=N/NC(=O)c2cccc(C(=O)NO)c2)c1OCC	n	n	n
COc1cccc(-c2cnc3c(c2)C(=O)N([C@H](C)CO)C[C@H](C)[C@H](CN(C)C)O3)c1	x	75.9	n
C[C@H]1CN([C@@H](C)CO)C(=O)c2cccc(NC(=O)Nc3ccc(C(F)(F)F)cc3)c2O[C@H]1CN(C)S(=O)(=O)c1cccs1	n	n	n
C[C@H](CO)N1C[C@H](C)[C@H](CN(C)Cc2ccccc2)Oc2ncc(-c3cc4ccccc4o3)cc2C1=O	x	59.0	n
C[C@H](CO)N1C[C@H](C)[C@H](CN(C)Cc2ccc(C(=O)O)cc2)OCCCC[C@H](C)Oc2ccc(NC(=O)Nc3ccc4c(c3)OCO4)cc2C1=O	x	x	n
Cc1ccc(S(=O)(=O)Nc2ccc3c(c2)C(=O)N([C@H](C)CO)C[C@H](C)[C@H](CN(C)S(=O)(=O)c2ccc(Cl)cc2)O3)cc1	x	47	x
O=C(Nc1ccccc1)c1ccc(CNc2nccc(-c3cccnc3)n2)cc1	x	x	n
C[C@@H]1CN([C@H](C)CO)C(=O)c2cccc(NS(=O)(=O)c3ccc(F)cc3)c2O[C@@H]1CN(C)C(=O)NC1CCCCC1	n	n	n
